Test results from ChEMBL document CHEMBL6134787, “Fexinidazole optimization: enhancing anti-leishmanial profile, metabolic stability and hERG safety” (RSC Med Chem, 2024).
Activity calls are given as the source filed them. The rule behind the calls is not given here.

What was measured:
[1] = test system: Leishmania amazonensis; experiment: Antileishmanial activity against wild type Leishmania amazonensis LV78 promastigotes […] assessed as inhibition of parasite growth incubated for 72 hrs by automatic microtiter plate reader analysis; format: functional, organism-based
How it was run: (§1)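 Promastigotes were grown in Schneider's medium (4 mM glutamine, gentamicin, 10% heat-inactivated FBS, pH 6.9, 27 °C). Cells were seeded at 1.5 × 10^5/well and exposed to a concentration series for 72 h at 27 °C.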

[2] = test system: Leishmania braziliensis; experiment: Antileishmanial activity against wild type Leishmania braziliensis UA847 promastigotes […] assessed as inhibition of parasite growth incubated for 72 hrs by automatic microtiter plate reader analysis; format: functional, organism-based; how it was run: as §1
[3] = test system: Leishmania major; experiment: Antileishmanial activity against wild type Leishmania major FV1 promastigotes […] assessed as inhibition of parasite growth incubated for 72 hrs by automatic microtiter plate reader analysis; format: functional, organism-based; how it was run: as §1
[4] = test system: Leishmania donovani; experiment: Antileishmanial activity against wild type Leishmania donovani HU3 promastigotes […] assessed as inhibition of parasite growth incubated for 72 hrs by automatic microtiter plate reader analysis; format: functional, organism-based
[5] = test system: Leishmania donovani; experiment: Antileishmanial activity against miltefosine resistant Leishmania donovani HU3MILR40 promastigotes […] assessed as inhibition of parasite growth incubated for 72 hrs by automatic microtiter plate reader analysis; format: functional, organism-based
How it was run: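 Promastigote (free parasite) assay: Schneider's Drosophila medium with 4 mM glutamine, 25 μg mL−1 gentamicin, 10% heat-inactivated FBS, pH 6.9, 27 °C. 1.5 × 10^5 promastigotes per well exposed to a concentration series for 72 h at 27 °C.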

[6] = Cytotoxicity against mouse L929 cells assessed as inhibition of cell growth incubated for 72 hrs by MTS assay; format: toxicity, cell-based
How it was run: (§2)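 Cells in DMEM + 10% heat-inactivated FBS with penicillin/streptomycin at 37 °C, 5% CO2. They were seeded at 1 × 10^4/well and incubated with a concentration series for 72 h at 37 °C. Viability was read by MTS/PMS assay at 490 nm and IC50 derived.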

[7] = test system: RAW264.7; experiment: Cytotoxicity against mouse RAW264.7 cells assessed as inhibition of cell growth incubated for 72 hrs by MTS assay; format: functional, cell-based; conditions: RAW264.7, 72 h; how it was run: as §2
[8] = molecular target: T1, Voltage-gated inwardly rectifying potassium channel KCNH2 (Homo sapiens, UniProt Q12809); experiment: Inhibition of human ERG stably overexpressed in HEK293 cells incubated for 30 mins by FLIPR assay; format: toxicity, cell-based; conditions: human, hek293, 0.5 h; time 30 min
[9] = Metabolic stability in rat liver microsome assessed as compound remaining at 20 uM measured after 32 mins in presence of NADP and GSH by HPLC analysis; format: ADME; conditions: liver microsomes, read-out: Stability
How it was run: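 Rat liver microsomes (final 2 mg/mL) in 50 mM phosphate pH 7.4 with 0.3 mM NADP+, 5.3 mM glucose-6-phosphate, G6PDH, 10 mM MgCl2 and 5 mM EDTA. 20 μM compound added at 37 °C. Aliquots at 0, 16 and 32 min were quenched in ice-cold acetonitrile and centrifuged. HPLC peak area at 254/280 nm was expressed relative to 0 min.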

[10] = Metabolic stability in rat liver S9 fraction assessed as compound remaining at 20 uM measured after 32 mins in presence of NADP and GSH by HPLC analysis; format: ADME, subcellular; conditions: read-out: Stability
How it was run: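 Rat liver S9 (final 4 mg/mL) in 50 mM phosphate pH 7.4 with NADPH-regenerating system (0.3 mM NADP+, 5.3 mM glucose-6-phosphate, G6PDH), 10 mM MgCl2 and 5 mM EDTA. Pre-warmed 10 min at 37 °C, then 20 μM compound and 5.5 μM GSH added. Samples taken at 0, 16 and 32 min were quenched in ice-cold acetonitrile. HPLC (254/280 nm) peak area was expressed relative to 0 min.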

[11] = test system: Leishmania amazonensis; experiment: Antileishmanial activity against wild type Leishmania amazonensis LV78 amastigotes infected in mouse peritoneal macrophage assessed as inhibition of parasite growth incubated for 72 hrs by giemsa staining based analysis; format: functional, organism-based
How it was run: (§3)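 Mouse peritoneal macrophages (1 × 10^5/well on coverslips, DMEM + 10% heat-inactivated FBS, penicillin/streptomycin) adhered overnight at 37 °C, 5% CO2. They were infected overnight with late-log promastigotes at a 20:1 parasite:macrophage ratio. Cells were then treated with compound for 72 h at 37 °C and Giemsa-stained. Amastigotes per 100 macrophages were counted to derive IC50; mean ± SD of 3–4 independent experiments.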

[12] = test system: Leishmania braziliensis; experiment: Antileishmanial activity against wild type Leishmania braziliensis UA847 amastigotes infected in mouse peritoneal macrophage assessed as inhibition of parasite growth incubated for 72 hrs by giemsa staining based analysis; format: functional, organism-based; how it was run: as §3
[13] = test system: Leishmania donovani; experiment: Antileishmanial activity against wild type Leishmania donovani HU3 amastigotes infected in mouse peritoneal macrophage assessed as inhibition of parasite growth incubated for 72 hrs by giemsa staining based analysis; format: functional, organism-based
How it was run: (§4)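 Mouse peritoneal macrophages in DMEM + 10% heat-inactivated FBS, penicillin/streptomycin; 1 × 10^5 cells per well on coverslips, adhered overnight at 37 °C, 5% CO2, non-adherent cells washed off. Infected overnight with late-log promastigotes at parasite:macrophage 40:1. Compound exposure 72 h at 37 °C; Giemsa stain, amastigotes per 100 macrophages counted, IC50 derived; means ± SD of 3–4 independent experiments.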

[14] = test system: Leishmania donovani; experiment: Antileishmanial activity against miltefosine resistant Leishmania donovani HU3MILR40 amastigotes infected in mouse peritoneal macrophage assessed as inhibition of parasite growth incubated for 72 hrs by giemsa staining based analysis; format: functional, organism-based; how it was run: as §4
[15] = Cytotoxicity against mouse peritoneal macrophage assessed as inhibition of cell growth incubated for 72 hrs by giemsa staining based analysis; format: toxicity; conditions: peritoneal macrophages
[16] = Selectivity ratio of IC50 for cytotoxicity against mouse peritoneal macrophage assessed as inhibition of cell growth to IC50 for antileishmanial activity against miltefosine resistant Leishmania donovani HU3MILR40 amastigotes infected in mouse peritoneal macrophage assessed as inhibition of parasite growth; format: toxicity, cell-based; conditions: peritoneal macrophages, read-out: Ratio IC50
[17] = test system: Leishmania donovani; experiment: Antileishmanial activity against miltefosine resistant Leishmania donovani HU3MILR40 amastigotes infected in mouse peritoneal macrophage assessed as inhibition of parasite growth at 1.5 uM incubated for 72 hrs by giemsa staining based analysis; format: functional, organism-based
How it was run: (§5)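 Adherent mouse peritoneal macrophages on coverslips infected overnight with late-log HU3MILR40 promastigotes (40 parasites per macrophage), then exposed to compound at a single fixed concentration in DMEM + 10% FBS for 72 h at 37 °C. Giemsa-stained coverslips imaged at 1000×; amastigotes per 100 macrophages counted versus DMSO control; mean ± SD of three independent experiments, Student's t-test.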

[18] = Hepatotoxicity against mouse TAMH cells assessed as cell viability at 7.8 to 125 uM incubated for 24 to 48 hrs by MTT assay; format: toxicity, cell-based; conditions: dose lower 7.8 µM, time lower 24 hrs, dose upper 125 µM, time upper 48 hrs, read-out: Activity
How it was run: (§6)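 TAMH mouse liver cells in FCS-free DMEM/F12 with 5% PANEXIN NTA, 10 mM nicotinamide and gentamicin. Seeded at 20 000/well and attached 24 h at 37 °C, 5% CO2. DMSO-diluted compounds were applied for 24 or 48 h. MTT was added for 4 h, formazan dissolved in DMSO and A570 read. Viability was background-corrected and expressed relative to DMSO controls; mean ± SD, ≥3 experiments.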

[19] = molecular target: T2, hERG (KCNH2) (Homo sapiens, UniProt Q12809); experiment: (§7) Inhibition of human ERG stably overexpressed in HEK293 cells assessed as remaining activity at 6 uM incubated for 30 mins by FLIPR assay; format: toxicity, cell-based; conditions: HEK293 cells stably overexpressing hERG, read-out: Activity
How it was run: (§8)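 HEK-293 cells stably expressing hERG, seeded at 60 000/well and grown 24 h. Compounds were added in DMSO (final 0.5%) and incubated 30 min in the dark. After 20 s baseline, Tl+ stimulus (3 mM) was added and fluorescence (ex 485/em 535 nm) recorded for 2.5 min.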

[20] = test system: Leishmania donovani; experiment: Antileishmanial activity against miltefosine resistant Leishmania donovani HU3MILR40 amastigotes infected in mouse peritoneal macrophage assessed as inhibition of parasite growth at 20 uM incubated for 72 hrs by giemsa staining based analysis; format: functional, organism-based; how it was run: as §5
[21] = molecular target: T2, hERG (KCNH2); experiment: Inhibition of human ERG stably overexpressed in HEK293 cells assessed as remaining activity at 25 uM incubated for 30 mins by FLIPR assay; format: toxicity, cell-based; conditions: HEK293 cells stably overexpressing hERG, read-out: Activity; how it was run: as §8
[22] = Hepatotoxicity against mouse TAMH cells assessed as cell viability at 125 uM incubated for 48 hrs by MTT assay; format: toxicity, cell-based; how it was run: as §6
[23] = Hepatotoxicity against human HepG2 cells assessed as cell viability at 125 uM incubated for 48 hrs by MTT assay; format: toxicity, cell-based; conditions: hepg2, 48 h, 125 µM
How it was run: (§9)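 HEP-G2 cells in RPMI 1640 + 10% heat-inactivated FBS, penicillin/streptomycin. Seeded at 15 000/well and attached 24 h at 37 °C, 5% CO2. Compounds were serially diluted in DMSO, with 24 or 48 h exposure. MTT (2.5 mg/mL solution) was added for 4 h, formazan dissolved in DMSO and A570 read. Viability was background-corrected against DMSO-treated cell controls; mean ± SD, ≥3 experiments.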

[24] = Hepatotoxicity against mouse TAMH cells assessed as reduction in cell viability at 125 uM incubated for 24 hrs by MTT assay; format: toxicity, cell-based; how it was run: as §6
[25] = Hepatotoxicity against human HepG2 cells assessed as reduction in cell viability at 125 uM incubated for 24 hrs by MTT assay; format: toxicity, cell-based; conditions: hepg2, 24 h; how it was run: as §9
[26] = molecular target: T1, Voltage-gated inwardly rectifying potassium channel KCNH2; experiment: as §7; format: toxicity, cell-based; conditions: hek293, 0.5 h, 6 µM; how it was run: as §8

T1 sequence (Q12809 whole entry): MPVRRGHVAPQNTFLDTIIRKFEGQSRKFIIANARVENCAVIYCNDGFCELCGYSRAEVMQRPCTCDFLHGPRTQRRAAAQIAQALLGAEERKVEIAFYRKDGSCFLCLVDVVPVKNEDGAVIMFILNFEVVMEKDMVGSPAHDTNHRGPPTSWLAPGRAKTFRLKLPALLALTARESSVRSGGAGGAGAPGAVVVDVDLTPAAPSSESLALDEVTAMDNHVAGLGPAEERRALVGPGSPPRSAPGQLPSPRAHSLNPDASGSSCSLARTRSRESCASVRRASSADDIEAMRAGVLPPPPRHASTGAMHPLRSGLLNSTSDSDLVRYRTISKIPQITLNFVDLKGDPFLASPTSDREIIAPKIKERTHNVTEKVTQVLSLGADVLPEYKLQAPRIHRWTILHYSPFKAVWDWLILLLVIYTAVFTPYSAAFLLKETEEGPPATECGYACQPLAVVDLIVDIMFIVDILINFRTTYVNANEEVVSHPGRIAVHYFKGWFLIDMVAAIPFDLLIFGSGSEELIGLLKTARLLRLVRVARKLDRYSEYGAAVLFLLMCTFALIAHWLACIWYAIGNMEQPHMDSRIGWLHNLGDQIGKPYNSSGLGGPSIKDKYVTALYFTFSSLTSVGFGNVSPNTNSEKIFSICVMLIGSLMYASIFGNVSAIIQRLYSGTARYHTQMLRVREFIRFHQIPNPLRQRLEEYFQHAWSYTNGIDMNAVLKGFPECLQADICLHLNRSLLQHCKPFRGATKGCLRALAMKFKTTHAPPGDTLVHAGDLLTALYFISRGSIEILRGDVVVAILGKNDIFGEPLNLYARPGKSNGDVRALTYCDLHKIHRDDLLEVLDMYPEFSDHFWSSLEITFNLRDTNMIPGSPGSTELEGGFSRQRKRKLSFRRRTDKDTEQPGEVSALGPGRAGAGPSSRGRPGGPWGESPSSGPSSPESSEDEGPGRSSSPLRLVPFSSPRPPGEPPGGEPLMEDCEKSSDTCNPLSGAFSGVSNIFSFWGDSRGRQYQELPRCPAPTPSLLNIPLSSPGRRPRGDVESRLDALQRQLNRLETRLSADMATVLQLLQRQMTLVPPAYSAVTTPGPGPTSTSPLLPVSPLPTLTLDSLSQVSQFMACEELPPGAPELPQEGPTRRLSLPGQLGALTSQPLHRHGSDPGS
T2 sequence (Q12809 whole entry): as above

| Structure (SMILES) | IC50 [1] [µM] | IC50 [2] [µM] | IC50 [3] [µM] | IC50 [4] [µM] | IC50 [5] [µM] | IC50 at 72 h [6] [µM] | IC50 [7] [µM] | IC25 [8] [µM] | remaining at 32 min, 20 µM [9] [%] | remaining at 32 min, 20 µM [10] [%] | IC50 [11] [µM] | IC50 [12] [µM] | IC50 [13] [µM] | IC50 [14] [µM] | IC50 at 72 h [15] [µM] | selectivity ratio [16] | Activity [17] | viability at up to 125 µM [18] [%] | activity at 0.5 h, 6 µM [19] [%] | also measured |
| --- | --- | --- | --- | --- | --- | --- | --- | --- | --- | --- | --- | --- | --- | --- | --- | --- | --- | --- | --- | --- |
| CSc1ccc(OC[C@@H]2Cn3cc([N+](=O)[O-])nc3O2)cc1 | 1.2 | 1.4 | 3.1 | 1.1 | 0.5 | > 92.2 | > 68.5 | > 6.2 | 67.5 | 97 | 0.6 | 0.5 | 0.4 | 0.4 | > 88 | > 220 | Active | > 50 | 87 | – |
| CSc1ccc(OCC2Cn3cc([N+](=O)[O-])nc3O2)cc1 (racemic) | 1.8 | 1.5 | 3.4 | 1 | 0.4 | > 100 | > 100 | 2.9 | 55.8 | 90.4 | 0.7 | 0.7 | 0.3 | 0.4 | > 100 | > 250 | Active | > 50 | 81 | – |
| CCCCCCCCCCCCCCCCOP(=O)([O-])OCC[N+](C)(C)C [MILTEFOSINE] | 22 | 17.8 | 7 | 6.9 | > 40 | 81.5 | 9.9 | – | – | – | 9.6 | 3.2 | 2.7 | > 20 | > 40 | – | – | – | – | Activity [20]: inactive |
| CSc1ccc(OCc2nccn2C)cc1 | > 20 | > 20 | > 20 | > 20 | > 20 | > 100 | > 91.1 | 34.5 | 100 | 100 | – | – | – | – | – | – | – | > 50 | – | activity at 0.5 h, 25 µM [21]: 83% |
| Cn1c([N+](=O)[O-])cnc1COc1ccc(S(C)(=O)=O)cc1 [FEXINIDAZOLE SULFONE] | 9.4 | 5.9 | 1.7 | 3.8 | 5.6 | > 100 | > 100 | 42.2 | 100 | 100 | – | – | – | – | – | – | – | > 50 | – | Activity [22]: Non-toxic; Activity [23]: Non-toxic |
| C[S+]([O-])c1ccc(OCC2Cn3cc([N+](=O)[O-])nc3O2)cc1 (racemic) | > 20 | > 20 | > 20 | 10.2 | 7.1 | > 100 | > 100 | 30.1 | 100 | 100 | – | – | – | – | – | – | – | 56 | – | Activity [24]: 58%; Activity [25]: 40.8%; inhibition (INH) [26]: Not_active |
